Published values pooled from the literature.
Lines come from different studies, so protocols differ. pIC50: −log10 of the molar value. Converted amounts (≈) assume the structure as drawn.

Structure (SMILES)	tested on	test	test system	conditions	endpoint	value
CC1(C)C[C@H]2[C@H]1CC[C@]1(C)CCC[C@@]2(NS(=O)(=O)c2ccc(OC(F)(F)F)cc2)C1	HT-29	cell growth or viability, CCK-8		10 µM	inhibition	< 50%
COc1cccc(C=Nn2c(-c3ccccc3)nc3ccc(Cl)cc3c2=O)c1	LLC-PK1	cell growth or viability, MTT		72 h	pIC50	3.75
CCCS(=O)(=O)Oc1cc(C=NNC(=O)CSc2nc3c(C)cccc3c(=O)n2-c2ccccc2)ccc1OC	Klebsiella pneumoniae	microbial growth, well diffusion		20 µg/mL	inhibition zone	2 mm
CC1(C)C[C@H]2[C@H]1CC[C@]1(C)CCC[C@@]2(NS(C)(=O)=O)C1	HT-29	cell growth or viability, CCK-8		10 µM	inhibition	< 50%
COc1cc(C=NNC(=O)CSc2nc3c(C)cccc3c(=O)n2-c2ccccc2)ccc1OS(C)(=O)=O	Klebsiella pneumoniae	microbial growth, well diffusion		20 µg/mL	inhibition zone	3 mm
CC1(C)C[C@H]2[C@H]1CC[C@]1(C)CCC[C@@]2(NS(=O)(=O)C(C)(C)C)C1	HT-29	cell growth or viability, CCK-8		10 µM	inhibition	< 50%
Cc1nc(Nc2ncc(C(=O)Nc3c(C)cccc3Cl)s2)cc(N2CC[C@H](O)C2)n1	CA46	cell growth or viability, ATP luminescence		10 µM, 72 h	inhibition	56%
CC[C@H]1OC(=O)[C@H](C)[C@@H](O[C@H]2C[C@@](C)(OC)[C@@H](O)[C@H](C)O2)[C@H](C)[C@@H](O[C@@H]2O[C@H](C)C[C@H](N(C)C)[C@H]2O)[C@](C)(O)C[C@@H](C)/C(=N\OCOCCOC)[C@H](C)[C@@H](O)[C@]1(C)O	Streptococcus pneumoniae	microbial growth		clinical isolate	MIC90	4 µg/mL
COc1cc(C=NNC(=O)CSc2nc3ccc(Cl)cc3c(=O)n2-c2ccccc2)ccc1OS(C)(=O)=O	Klebsiella pneumoniae	microbial growth, well diffusion		20 µg/mL	inhibition zone	2 mm
C=C[C@]1(C)C[C@@H](OC(=O)CS[C@@H]2C[C@H]3CC[C@@H](C2)N3C)[C@]2(C)[C@H](C)CC[C@]3(CCC(=O)[C@H]32)[C@@H](C)[C@@H]1O	Streptococcus pneumoniae	microbial growth	PRSP	clinical isolate	MIC90	0.0312 µg/mL
CCS(=O)(=O)Oc1ccc(C=NNC(=O)CSc2nc3c(C)cccc3c(=O)n2-c2ccccc2)cc1	Klebsiella pneumoniae	microbial growth, well diffusion		20 µg/mL	inhibition zone	2 mm
CN[C@H](CC(C)C)C(=O)N[C@H]1C(=O)N[C@@H](CC(N)=O)C(=O)N[C@H]2C(=O)N[C@H]3C(=O)N[C@H](C(=O)N[C@H](C(=O)O)c4cc(O)cc(O)c4-c4cc3ccc4O)[C@H](O)c3ccc(c(Cl)c3)Oc3cc2cc(c3O[C@@H]2O[C@H](CO)[C@@H](O)[C@H](O)[C@H]2O[C@H]2C[C@](C)(N)[C@H](O)[C@H](C)O2)Oc2ccc(cc2Cl)[C@H]1O	Streptococcus pneumoniae	microbial growth, agar dilution	ATCC49619		MIC	0.5 µg/mL (≈ 0.345 µM)
CS(=O)(=O)Oc1ccc(C=NNC(=O)CSc2nc3ccc(Cl)cc3c(=O)n2-c2ccccc2)cc1	Klebsiella pneumoniae	microbial growth, well diffusion		20 µg/mL	inhibition zone	2 mm
CC1(C)C[C@H]2[C@H]1CC[C@]1(C)CCC[C@@]2(n2cc(C(=O)O)nn2)C1	HT-29	cell growth or viability, CCK-8		50 µM	inhibition	32.3%
CC1(C)S[C@@H]2[C@H](NC(=O)[C@H](N)c3ccc(O)cc3)C(=O)N2[C@H]1C(=O)O	Vibrio vulnificus	microbial growth, broth dilution			MIC90	3 µM
CC(=O)NC[C@H]1CN(c2ccc(N3CCOCC3)c(F)c2)C(=O)O1	Streptococcus pneumoniae	microbial growth	PRSP	clinical isolate	MIC90	2 µg/mL
CC1(C)C[C@H]2[C@H]1CC[C@]1(C)CCC[C@@]2(n2cc(CN3CCOCC3)nn2)C1	HT-29	cell growth or viability, CCK-8		50 µM	inhibition	45%
CCCS(=O)(=O)Oc1ccc(C=NNC(=O)CSc2nc3c(C)cccc3c(=O)n2-c2ccccc2)cc1	Klebsiella pneumoniae	microbial growth, well diffusion		20 µg/mL	inhibition zone	3 mm
O=c1c2cc(Cl)ccc2nc(-c2ccccc2)n1N=Cc1cccc(O)c1	LLC-PK1	cell growth or viability, MTT		72 h	pIC50	3.49
CC1(C)C[C@H]2[C@H]1CC[C@]1(C)CCC[C@@]2(n2cc(-c3ccc(F)cc3)nn2)C1	HT-29	cell growth or viability, CCK-8		10 µM	inhibition	< 50%
COc1c(N2C[C@@H]3CCCN[C@@H]3C2)c(F)cc2c(=O)c(C(=O)O)cn(C3CC3)c12	Streptococcus pneumoniae	microbial growth, agar dilution	ATCC49619		MIC	0.125 µg/mL (≈ 0.311 µM)
COc1ccc(C=NNC(=O)CSc2nc3ccc(Cl)cc3c(=O)n2-c2ccccc2)cc1OS(C)(=O)=O	Klebsiella pneumoniae	microbial growth, well diffusion		20 µg/mL	inhibition zone	3 mm
CC1(C)C[C@H]2[C@H]1CC[C@]1(C)CCC[C@@]2(n2cc(CNC(N)=O)nn2)C1	HT-29	cell growth or viability, CCK-8		10 µM	inhibition	< 50%
COc1ccc(C=Nn2c(-c3ccccc3)nc3ccc(Cl)cc3c2=O)cc1O	LLC-PK1	cell growth or viability, MTT		72 h	pIC50	3.55
CC1(C)S[C@@H]2[C@H](NC(=O)[C@H](N)c3ccccc3)C(=O)N2[C@H]1C(=O)O	Streptococcus pneumoniae	microbial growth		clinical isolate	MIC90	4 µg/mL
CC1(C)C[C@H]2[C@H]1CC[C@]1(C)CCC[C@@]2(n2cc(C(=O)NC3CCNCC3)nn2)C1	HT-29	cell growth or viability, CCK-8		10 µM	inhibition	68.1%
CCCS(=O)(=O)Oc1ccc(C=NNC(=O)CSc2nc3ccc(Cl)cc3c(=O)n2-c2ccccc2)cc1	Klebsiella pneumoniae	microbial growth, well diffusion		20 µg/mL	inhibition zone	3 mm
